Test results from article PMC11881275 (Malaria Journal, 2025).
Entries after “also recorded” stand apart in the source; their conditions may differ.

Key:
[1] = in silico predictions ref 77; cited from earlier work
[2] = Cytotoxic activity via the MTT method; assay type: cell-based, human; settings: human, HepG2 cells
P. falciparum W2 clone = assay: In vitro antimalarial activity via the SYBR Green I assay; assay type: cell-based, Plasmodium falciparum
Outline: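 Sorbitol-synchronized parasites in human O+ erythrocytes (0.5% parasitaemia, 2% haematocrit) received twofold dilutions of test compound, 1.56–200 µM final, in triplicate; artemisinin 170 nM was the control. Incubation was 72 h at 37 °C under 5% CO2/5% O2/90% N2. Cells were lysed in Tris/EDTA/saponin/Triton buffer with SYBR Green I, 30 min at 24 °C in the dark; ex 485/em 590 nm, uninfected-RBC blank subtracted. SI = HepG2 CC50 (MTT, 72 h) ÷ IC50.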

[3] = system: human hepatocellular carcinoma cell line (HepG2); assay: Cytotoxic activity via the MTT method; assay type: cell-based; settings: highest concentration tested 500 µM
[4] = system: P. falciparum NF54 gametocytes (stages IV, V); assay: Exflagellation-blocking bioassay; assay type: cell-based, Plasmodium falciparum; settings: 1 µM; ≥ 75% high, 25 to 75% average, below 25% inactive
Outline: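 Stage IV–V gametocytes were first checked for exflagellation (≥30 exflagellating microgametocytes per 1000 RBC). They were then exposed for 48 h to test compound at 1 µM in triplicate, with DMSO ≤0.5% and DHA 1 µM as controls. Exflagellation was induced in ookinete medium containing xanthurenic acid, 20 min at 24 °C, and counted by microscopy at 1000×. Inhibition ≥75% was classed active.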

| SMILES | Plasma protein binding [1] | CC50 at 72 h [2] | viability at 72 h, 500 µM [2] | SI (selectivity index) (P. falciparum W2 clone; CC50 HepG2 divided by IC50 W2) | IC50 (P. falciparum W2 clone; Plasmodium falciparum, W2, 72 h, read-out: IC50 W2) | Cytotoxicity to HepG2 cells (in words) [3] | Potential to block malaria transmission (classification) [4] |
| --- | --- | --- | --- | --- | --- | --- | --- |
| C[C@@H]1CC[C@H]2[C@@H](C)C(=O)O[C@@H]3O[C@@]4(C)CC[C@@H]1[C@]32OO4 [Artemisinin] | high plasm protein binding | ≥ 500 µM | 100% | ≥ 23,809 | 0.021 ± 0.004 µM |  |  |
| CC(=O)OCc1cn(-c2n[nH]c(C)n2)nn1 [Compound 13d, (1-(5-methyl-1H-1,2,4-triazol-3-yl)-1H-1,2,3-triazol-4-yl)methyl acetate] |  | ≥ 500 µM | 80% |  |  | non-cytotoxic; also recorded: no cytotoxicity |  |
| CC(=O)OCc1cn(-c2n[nH]c(C(F)(F)F)n2)nn1 [Compound 14d, (1-(5-(trifluoromethyl)-1H-1,2,4-triazol-3-yl)-1H-1,2,3-triazol-4-yl)methyl acetate] |  | ≥ 500 µM | 93.4% |  |  | non-cytotoxic; also recorded: no cytotoxicity | high potential to block malaria transmission; also recorded: strong potential to block malaria transmission |
| CCN(CC)CCCC(C)Nc1ccnc2cc(Cl)ccc12 (stereo not drawn) [chloroquine] | high plasm protein binding |  |  |  |  |  |  |
| OC(c1cc(C(F)(F)F)nc2c(C(F)(F)F)cccc12)C1CCCCN1 (stereo not drawn) [mefloquine] | high plasm protein binding |  |  |  |  |  |  |
| COc1cc(NC(C)CCCN)c2ncccc2c1 (stereo not drawn) [primaquine] | high plasm protein binding |  |  |  |  |  |  |
